We go through four compounds from ChEMBL document CHEMBL1132327, “Improved in vivo stability of actinium-225 macrocyclic complexes” (J Med Chem, 1999).

What all share (settings): in vivo
The species entered for data set [1] is Mus musculus. Briefly: Biodistribution of [225Ac]-labeled compound in normal mice spleen after 120 hr. It is filed as ADME, organism-based.
The species entered for data set [2] is Mus musculus. Briefly: Biodistribution of [225Ac]-labeled compound in normal mice kidney after 1 hr. In kind it is ADME, organism-based.
For data set [3], the species on record is Mus musculus. Briefly: Biodistribution of [225Ac]-labeled compound in normal mice heart after 4 hr. In kind it is ADME, organism-based.
For data set [4], the species on record is Mus musculus. Briefly: Biodistribution of [225Ac]-labeled compound in normal mice bone after 1 hr. It is filed as ADME, organism-based, Bone element.
The species named for data set [5] is Mus musculus. Description: Biodistribution of [225Ac]-labeled compound in normal mice spleen after 24 hr. It is filed as ADME, organism-based.
The species named for data set [6] is Mus musculus. Description: Biodistribution of [225Ac]-labeled compound in normal mice liver after 24 hr. In kind it is ADME, organism-based.
For data set [7], the species on record is Mus musculus. Briefly: Biodistribution of [225Ac]-labeled compound in normal mice spleen after 1 hr. It is filed as ADME, organism-based.
The species entered for data set [8] is Mus musculus. Description: Biodistribution of [225Ac]-labeled compound in normal mice liver after 1 hr. In kind it is ADME, organism-based.
The species named for data set [9] is Mus musculus. Briefly: Biodistribution of [225Ac]-labeled compound in normal mice heart after 120 hr. In kind it is ADME, organism-based.
The species named for data set [10] is Mus musculus. Briefly: Biodistribution of [225Ac]-labeled compound in normal mice bone after 24 hr. In kind it is ADME, organism-based, Bone element.
The species named for data set [11] is Mus musculus. Description: Biodistribution of [225Ac]-labeled compound in normal mice liver after 120 hr. In kind it is ADME, organism-based.
The species named for data set [12] is Mus musculus. Description: (§1) Biodistribution of [225Ac]-labeled compound in normal mice kidney after 120 hr. It is filed as ADME, organism-based.
Data set [13] is filed under the species Mus musculus. Briefly: Biodistribution of [225Ac]-labeled compound in normal mice bone after 120 hr. In kind it is ADME, organism-based, Bone element.
The species entered for data set [14] is Mus musculus. Briefly: Biodistribution of [225Ac]-labeled compound in normal mice heart after 1 hr. In kind it is ADME, organism-based.
Data set [15] is filed under the species Mus musculus. Description: Biodistribution of [225Ac]-labeled compound in normal mice blood after 4 hr. In kind it is ADME, organism-based.
The species entered for data set [16] is Mus musculus. Briefly: Biodistribution of [225Ac]-labeled compound in normal mice heart after 24 hr. It is filed as ADME, organism-based.
The species entered for data set [17] is Mus musculus. Briefly: Biodistribution of [225Ac]-labeled compound in normal mice blood after 1 hr. In kind it is ADME, organism-based.
The species named for data set [18] is Mus musculus. Description: Biodistribution of [225Ac]-labeled compound in normal mice blood after 120 hr. It is filed as ADME, organism-based.
The species entered for data set [19] is Mus musculus. Description: Biodistribution of [225Ac]-labeled compound in normal mice blood after 24 hr. In kind it is ADME, organism-based.
Data set [20] is filed under the species Mus musculus. Description: Biodistribution of [225Ac]-labeled compound in normal mice kidney after 24 hr. It is filed as ADME, organism-based.
The species entered for data set [21] is Mus musculus. Briefly: Biodistribution of [225Ac]-labeled compound in normal mice kidney after 4 hr. It is filed as ADME, organism-based. In outline:
(§2)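 Normal female BALB/c mice received 2.5 µCi of 225Ac complex in 200 µL MES buffer (pH 6.2) by tail-vein injection. All complexes except Ac-acetate were Chelex-purified (0.1 M NH4OAc, pH 5.0) beforehand. Three to five animals were killed per time point. Tissues were weighed and counted for 225Ac 4 h later to allow nuclear equilibration, against external standards from the dose dilutions. Results are expressed as %ID/g.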

Data set [22] is filed under the species Mus musculus. Briefly: Biodistribution of [225Ac]-labeled compound in normal mice spleen after 4 hr. In kind it is ADME, organism-based.
The species entered for data set [23] is Mus musculus. Briefly: Biodistribution of [225Ac]-labeled compound in normal mice bone after 4 hr. In kind it is ADME, organism-based, Bone element.
The species named for data set [24] is Mus musculus. Description: Biodistribution of [225Ac]-labeled compound in normal mice liver after 4 hr. It is filed as ADME, organism-based.
The species entered for data set [25] is Mus musculus. The data set is described as §1. In kind it is ADME, organism-based. In outline: as §2
The source holds these as a separate data set.

A value given as a limit tells only on which side of the number the result lay.

As for `O=C(O)CN1CCN(CC(=O)O)CCN(CC(=O)O)CCN(CC(=O)O)CCN(CC(=O)O)CCN(CC(=O)O)CC1`, the ID/g in the data set listed under Mus musculus [1] is 0.03%; in the data set filed under Mus musculus [2] it was 0.72%; in the data set listed under Mus musculus [3], 0.032%; in the data set filed under Mus musculus [4] it was 0.06%; in the data set listed under Mus musculus [5], 0.03%; in the data set listed under Mus musculus [6], 0.19%. Also, the ID/g in the data set listed under Mus musculus [7] was 0.05%; in the data set listed under Mus musculus [8], 0.17%; in the data set filed under Mus musculus [9] it was 0.03%; in the data set listed under Mus musculus [10] it was less than 0.01%; in the data set filed under Mus musculus [11] it was 0.26%; in the data set listed under Mus musculus [12], 0.25%. For the same compound, the ID/g was 0.02% in the data set listed under Mus musculus [13]; 0.06% in the data set filed under Mus musculus [14]; less than 0.01% in the data set listed under Mus musculus [15]; less than 0.01% in the data set filed under Mus musculus [16]; 0.03% in the data set listed under Mus musculus [17]; less than 0.01% in the data set listed under Mus musculus [18]. Besides, the ID/g was less than 0.01% in the data set filed under Mus musculus [19]; 0.43% in the data set filed under Mus musculus [20]; 0.71% in the data set listed under Mus musculus [21]; 0.027% in the data set filed under Mus musculus [22]; 0.025% in the data set filed under Mus musculus [23]; 0.23% in the data set listed under Mus musculus [24].
Consider `O=C(O)CN1CCN(CC(=O)O)CCN(CC(=O)O)CCN(CC(=O)O)CCN(CC(=O)O)CC1`, for which the ID/g in the data set listed under Mus musculus [1] is on record as 1.63%; in the data set filed under Mus musculus [2], 5.6%; in the data set listed under Mus musculus [3], 2.34%; in the data set listed under Mus musculus [4], 1.75%; in the data set filed under Mus musculus [5], 0.8%; in the data set listed under Mus musculus [6], 14.7%. For the same compound, the ID/g in the data set listed under Mus musculus [7] stood at 0.83%; in the data set filed under Mus musculus [8], 12%; in the data set listed under Mus musculus [9], 0.39%; in the data set filed under Mus musculus [10], 1.51%; in the data set listed under Mus musculus [11] it was 22.3%; in the data set listed under Mus musculus [13] it was 1.6%. The ID/g in the data set listed under Mus musculus [14] was 2.65%; in the data set listed under Mus musculus [15], less than 0.01%; in the data set listed under Mus musculus [16] it was 0.68%; in the data set listed under Mus musculus [25], 1.28%; in the data set listed under Mus musculus [17] it was 1.33%; in the data set filed under Mus musculus [18], less than 0.01%. Moreover, the ID/g in the data set filed under Mus musculus [19] is given as less than 0.01%; in the data set listed under Mus musculus [20], 1.64%; in the data set filed under Mus musculus [21], 3.47%; in the data set listed under Mus musculus [22], 0.59%; in the data set listed under Mus musculus [23], 1.6%; in the data set filed under Mus musculus [24] it was 16.4%.
Consider `O=C(O)CN(CC(=O)O)[C@H](Cc1ccc([N+](=O)[O-])cc1)CN(CC(=O)O)[C@@H]1CCCC[C@H]1N(CC(=O)O)CC(=O)O`, for which the ID/g in the data set filed under Mus musculus [1] came to 5.41%; in the data set filed under Mus musculus [2], 4.55%; in the data set listed under Mus musculus [3], 1.51%; in the data set listed under Mus musculus [4], 4.34%; in the data set filed under Mus musculus [5], 0.63%; in the data set filed under Mus musculus [6], 12.8%. Moreover, the ID/g in the data set filed under Mus musculus [7] was determined as 0.71%; in the data set listed under Mus musculus [8], 8.85%; in the data set listed under Mus musculus [9] it was 0.6%; in the data set listed under Mus musculus [10] it was 4.65%; in the data set filed under Mus musculus [11], 23.9%; in the data set filed under Mus musculus [13], 4.18%. Besides, the ID/g is recorded as 1.99% in the data set filed under Mus musculus [14]; less than 0.01% in the data set listed under Mus musculus [15]; 0.43% in the data set filed under Mus musculus [16]; 1.51% in the data set listed under Mus musculus [25]; 0.86% in the data set filed under Mus musculus [17]; less than 0.01% in the data set listed under Mus musculus [18]. In addition, the ID/g is given as less than 0.01% in the data set listed under Mus musculus [19]; 1.71% in the data set filed under Mus musculus [20]; 3.36% in the data set filed under Mus musculus [21]; 0.4% in the data set listed under Mus musculus [22]; 4.44% in the data set listed under Mus musculus [23]; 12.9% in the data set listed under Mus musculus [24].
For `O=C(O)CN1CCN(CC(=O)O)CCN(CC(=O)O)C(Cc2ccc([N+](=O)[O-])cc2)CN(CC(=O)O)CC1` (stereo unspecified), the ID/g stood at 0.03% in the data set listed under Mus musculus [1]; 1.23% in the data set listed under Mus musculus [2]; 0.12% in the data set listed under Mus musculus [3]; 1.54% in the data set listed under Mus musculus [4]; 0.03% in the data set filed under Mus musculus [5]; 1.29% in the data set listed under Mus musculus [6]. For the same compound, the ID/g in the data set filed under Mus musculus [7] came out at 0.06%; in the data set listed under Mus musculus [8] it was 1.15%; in the data set listed under Mus musculus [9] it was 0.11%; in the data set filed under Mus musculus [10], 0.98%; in the data set filed under Mus musculus [11] it was 3.29%; in the data set listed under Mus musculus [12], 0.27%. Further, the ID/g in the data set listed under Mus musculus [13] is 2.87%; in the data set listed under Mus musculus [14], 0.16%; in the data set filed under Mus musculus [15], less than 0.01%; in the data set listed under Mus musculus [16] it was 0.04%; in the data set listed under Mus musculus [17], 0.24%; in the data set filed under Mus musculus [18], less than 0.01%. Further, the ID/g is listed as less than 0.01% in the data set filed under Mus musculus [19]; 0.48% in the data set filed under Mus musculus [20]; 0.8% in the data set filed under Mus musculus [21]; 0.04% in the data set filed under Mus musculus [22]; 1.76% in the data set filed under Mus musculus [23]; 2.04% in the data set filed under Mus musculus [24].
